From ChEMBL document CHEMBL1144146, “Antibacterial and antiandrogen flavonoids from Sophora flavescens” (1999)
In brackets after ≈: the same amount, converted by molar mass.

Legend:
[1] = Inhibition of testosterone-5-alpha-reductase at 50 ug/mL
[2] = Displacement of [3H]DHT from 5-alpha-dihydrotestosterone receptor at 50 ug/mL
[3] = Displacement of [3H]DHT from 5-alpha-dihydrotestosterone receptor at 100 ug/mL
[4] = Inhibition of testosterone-5-alpha-reductase at 100 ug/mL
Bacillus subtilis = experiment: Antimicrobial activity against Bacillus subtilis after 48 hrs by agar plate dilution method; format: functional
How it was run: (§1)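 Strains cultured at 37 °C in soybean–casein digest broth; activity determined by agar plate dilution (described alongside broth microtiter dilution), read after 48 h incubation at 37 °C.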

Staphylococcus aureus = experiment: Antimicrobial activity against Staphylococcus aureus after 48 hrs by agar plate dilution method; format: functional; how it was run: as §1
[5] = Inhibition of testosterone-5-alpha-reductase at 200 ug/mL
[6] = Displacement of [3H]DHT from 5-alpha-dihydrotestosterone receptor at 200 ug/mL
[7] = tested on: Staphylococcus epidermidis; experiment: Antimicrobial activity against Staphylococcus epidermidis after 48 hrs by agar plate dilution method; format: functional; how it was run: as §1
Cutibacterium acnes = experiment: Antimicrobial activity against Propionibacterium acnes after 48 hrs by agar plate dilution method; format: functional; how it was run: as §1

Row | inhibition [1] [%] | Activity [2] [%] | Activity [3] [%] | inhibition [4] [%] | MIC (Bacillus subtilis) [µg/mL] | MIC (Staphylococcus aureus) [µg/mL] | inhibition [5] [%] | Activity [6] [%] | MIC [7] [µg/mL] | MIC (Cutibacterium acnes) [µg/mL] | Compound
1 | 32.5 | 63.2 | 88.2 | 84.3 |  |  |  |  |  |  | CC1(C)C=Cc2c(ccc3c2OC[C@@H](c2ccc(O)cc2O)C3)O1
2 | 0.7 | 61.1 | 89.2 | 40.5 | 2.5 (≈ 5.7 µM) | 2.5 (≈ 5.7 µM) | 93.8 | 88 |  |  | C=C(C)C(CC=C(C)C)Cc1c(O)cc(OC)c2c1O[C@H](c1ccc(O)cc1O)CC2=O (some centres not stated) [KURARINONE]
3 | 4.1 | 27.3 | 67.5 | 23.6 | 2.5 (≈ 5.92 µM) | 5 (≈ 11.8 µM) | 73.5 | 82.4 | 5 (≈ 11.8 µM) | 10 (≈ 23.7 µM) | C=C(C)C(CC=C(C)C)Cc1c(O)cc(OC)c2c1O[C@H](c1ccccc1O)CC2=O (some centres not stated) [KUSHENOL R]
4 |  |  |  |  | 10 (≈ 25.9 µM) | 10 (≈ 25.9 µM) |  |  |  |  | COc1cc(C2CC(=O)c3c(O)cc(O)c(CC=C(C)C)c3O2)c(O)cc1O (racemic) [KUSHENOL W]
5 | 0.9 | 66.1 | 82.4 | 34.8 | 5 (≈ 11.3 µM) | 5 (≈ 11.3 µM) | 88.5 | 92.7 |  |  | CC(C)=CCC(Cc1c(O)cc(O)c2c1O[C@H](c1ccc(O)cc1O)CC2=O)C(C)CO (some centres not stated) [KUSHENOL Q]
6 | 51.4 | 80.3 | 85.8 | 86.4 | 2.5 (≈ 5.89 µM) | 2.5 (≈ 5.89 µM) | 94.2 | 90.1 | 10 (≈ 23.6 µM) | 10 (≈ 23.6 µM) | C=C(C)C(CC=C(C)C)Cc1c(O)cc(O)c2c1O[C@H](c1ccc(O)cc1O)CC2=O (some centres not stated)
7 | 3.2 | 35 | 84.9 | 54.8 |  |  | 95.4 | 89.2 |  |  | C=C(C)[C@H](CCC(C)(C)O)Cc1c(O)cc(O)c2c1O[C@H](c1ccccc1O)CC2=O
8 | 7.3 | 37.8 | 47.7 | 22.9 | 5 (≈ 14.7 µM) | 5 (≈ 14.7 µM) | 37.4 | 70 |  |  | CC(C)=CCc1c(O)cc(O)c2c1O[C@H](c1ccccc1O)CC2=O [KUSHENOL S]
9 | 30.9 | 68.9 | 90.5 | 84.5 | 10 (≈ 22.7 µM) | 10 (≈ 22.7 µM) | 96.4 | 88.6 |  |  | C=C(C)C(CC=C(C)C)Cc1c(O)cc(O)c2c1O[C@H](c1ccc(O)cc1O)[C@@H](O)C2=O (some centres not stated) [KUSHENOL X]
10 | -1 | 15.5 | 27.9 | -0.2 |  |  | 11.9 | 65.8 |  |  | C=C(C)C(CCC(C)(C)O)Cc1c(O)cc(OC)c2c1O[C@H](c1ccc(O)cc1O)CC2=O (some centres not stated)
11 | 25.3 | 74.2 | 84.8 | 80.5 | 2.5 (≈ 7.02 µM) | 5 (≈ 14 µM) | 89.9 | 94.5 |  |  | CC(C)=CCc1c(O)cc(O)c2c1O[C@H](c1ccc(O)cc1O)CC2=O [LEACHIANONE G]
12 | 3.5 | 43.9 | 75.4 | 41.3 |  |  | 82.2 | 83 |  |  | C=C(C)C(CCC(C)(C)O)Cc1c(O)cc(O)c2c1O[C@H](c1ccc(O)cc1O)CC2=O (some centres not stated)
13 |  |  |  |  | 10 (≈ 25.9 µM) | 10 (≈ 25.9 µM) |  |  |  |  | COc1cc([C@@H]2CC(=O)c3c(cc(O)c(CC=C(C)C)c3O)O2)c(O)cc1O [KUSHENOL V]
14 | 34.1 | 73.7 | 58.9 | 79.3 | 2.5 (≈ 5.52 µM) | 2.5 (≈ 5.52 µM) | 94.7 | 58.4 | 10 (≈ 22.1 µM) | 25 (≈ 55.2 µM) | C=C(C)C(CC=C(C)C)Cc1c(O)cc(OC)c2c1O[C@H](c1ccc(O)cc1OC)CC2=O (some centres not stated)
15 | 7.4 | 52.6 | 85.1 | 50.3 | 10 (≈ 23.7 µM) | 10 (≈ 23.7 µM) | 84.4 | 96.9 | 10 (≈ 23.7 µM) | 10 (≈ 23.7 µM) | C=C(C)C(CC=C(C)C)Cc1c(O)cc(OC)c2c1O[C@H](c1ccc(O)cc1)CC2=O (some centres not stated) [KUSHENOL U]
16 | 21.9 | 60.1 | 89.3 | 51.4 | 2.5 (≈ 6.12 µM) | 5 (≈ 12.2 µM) | 77.3 | 89.6 | 5 (≈ 12.2 µM) | 10 (≈ 24.5 µM) | C=C(C)C(CC=C(C)C)Cc1c(O)cc(O)c2c1O[C@H](c1ccccc1O)CC2=O (some centres not stated)
17 | 14 | 60.2 | 81.4 | 50.9 |  |  | 85.1 | 84.2 |  |  | C=C(C)C(CC=C(C)C)Cc1c(O)cc(OC)c2c1O[C@H](c1ccc(O)cc1O)[C@@H](O)C2=O (some centres not stated)
